The source made the active and inactive calls. The rule behind the calls is not given here.
Columns and labels:
CYP2D6 = CYP2D6 (Homo sapiens, UniProt P10635); test: Inhibition of human CYP2D6 assessed as residual activity using quinidine as […] at 10 uM relative to control; assay type: ADME; conditions: probe quinidine, read-out: Activity
CYP2C9 = CYP2C9 (Homo sapiens, UniProt P11712); test: Inhibition of human CYP2C9 assessed as residual activity using sulfaphenazol as […] at 10 uM relative to control; assay type: ADME; conditions: read-out: Activity
Chain of CYP2C9 (P11712 whole entry): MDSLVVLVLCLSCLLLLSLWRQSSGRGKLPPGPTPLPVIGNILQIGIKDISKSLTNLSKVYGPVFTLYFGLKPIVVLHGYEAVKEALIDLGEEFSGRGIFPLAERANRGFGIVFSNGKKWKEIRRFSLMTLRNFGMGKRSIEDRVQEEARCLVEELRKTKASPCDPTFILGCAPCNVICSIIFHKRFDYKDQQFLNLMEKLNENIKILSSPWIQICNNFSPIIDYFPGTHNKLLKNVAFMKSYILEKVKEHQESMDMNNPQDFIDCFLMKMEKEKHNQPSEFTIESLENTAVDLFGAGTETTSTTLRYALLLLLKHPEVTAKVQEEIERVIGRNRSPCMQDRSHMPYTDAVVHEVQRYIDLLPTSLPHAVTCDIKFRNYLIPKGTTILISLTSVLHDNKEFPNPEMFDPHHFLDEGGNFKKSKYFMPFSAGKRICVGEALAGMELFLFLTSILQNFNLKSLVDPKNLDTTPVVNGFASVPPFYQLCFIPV

CYP2C19 = CYP2C19 (Homo sapiens, UniProt P33261); test: Inhibition of human CYP2C19 assessed as residual activity using miconazole as […] at 10 uM relative to control; assay type: ADME; conditions: probe miconazole, read-out: Activity
Chain of CYP2C19 (P33261 whole entry): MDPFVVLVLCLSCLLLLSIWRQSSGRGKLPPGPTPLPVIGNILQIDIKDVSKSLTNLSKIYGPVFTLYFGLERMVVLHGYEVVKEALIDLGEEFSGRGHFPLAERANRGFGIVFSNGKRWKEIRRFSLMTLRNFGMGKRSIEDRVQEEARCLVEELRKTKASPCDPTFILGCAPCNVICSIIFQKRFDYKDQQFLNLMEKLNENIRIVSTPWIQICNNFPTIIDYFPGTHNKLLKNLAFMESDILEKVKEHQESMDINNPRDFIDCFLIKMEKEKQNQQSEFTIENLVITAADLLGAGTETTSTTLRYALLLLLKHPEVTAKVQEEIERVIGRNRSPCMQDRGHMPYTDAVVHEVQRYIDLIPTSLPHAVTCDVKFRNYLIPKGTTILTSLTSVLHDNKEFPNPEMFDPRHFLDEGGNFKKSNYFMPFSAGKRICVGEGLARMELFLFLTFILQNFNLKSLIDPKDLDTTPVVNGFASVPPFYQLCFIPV

CYP3A4 = CYP3A4 (Homo sapiens, UniProt P08684); test: Inhibition of human CYP3A4 assessed as residual activity using ketoconazole as […] at 10 uM relative to control; assay type: ADME; conditions: probe ketoconazole, read-out: Activity
Chain of CYP3A4 (P08684 whole entry): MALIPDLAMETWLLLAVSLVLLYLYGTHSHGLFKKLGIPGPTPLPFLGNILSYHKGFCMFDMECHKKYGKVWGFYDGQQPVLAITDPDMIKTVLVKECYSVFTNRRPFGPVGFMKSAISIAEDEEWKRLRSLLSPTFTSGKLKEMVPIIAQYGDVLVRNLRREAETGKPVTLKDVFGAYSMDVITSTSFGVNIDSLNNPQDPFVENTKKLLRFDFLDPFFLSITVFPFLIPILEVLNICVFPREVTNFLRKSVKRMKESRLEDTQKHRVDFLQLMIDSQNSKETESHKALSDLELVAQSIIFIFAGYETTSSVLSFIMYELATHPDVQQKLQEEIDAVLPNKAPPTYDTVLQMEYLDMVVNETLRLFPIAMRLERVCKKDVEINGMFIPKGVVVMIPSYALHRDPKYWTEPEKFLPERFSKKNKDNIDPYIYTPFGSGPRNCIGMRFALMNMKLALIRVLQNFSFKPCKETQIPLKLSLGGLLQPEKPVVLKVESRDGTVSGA

CYP1A2 = biological target: T1, CYP1A2 (Homo sapiens, UniProt P05177); test: Inhibition of human CYP1A2 assessed as residual activity using alpha-naphthoflavon as […] at 10 uM relative to control; assay type: ADME; conditions: read-out: Activity
T1 sequence (P05177 whole entry): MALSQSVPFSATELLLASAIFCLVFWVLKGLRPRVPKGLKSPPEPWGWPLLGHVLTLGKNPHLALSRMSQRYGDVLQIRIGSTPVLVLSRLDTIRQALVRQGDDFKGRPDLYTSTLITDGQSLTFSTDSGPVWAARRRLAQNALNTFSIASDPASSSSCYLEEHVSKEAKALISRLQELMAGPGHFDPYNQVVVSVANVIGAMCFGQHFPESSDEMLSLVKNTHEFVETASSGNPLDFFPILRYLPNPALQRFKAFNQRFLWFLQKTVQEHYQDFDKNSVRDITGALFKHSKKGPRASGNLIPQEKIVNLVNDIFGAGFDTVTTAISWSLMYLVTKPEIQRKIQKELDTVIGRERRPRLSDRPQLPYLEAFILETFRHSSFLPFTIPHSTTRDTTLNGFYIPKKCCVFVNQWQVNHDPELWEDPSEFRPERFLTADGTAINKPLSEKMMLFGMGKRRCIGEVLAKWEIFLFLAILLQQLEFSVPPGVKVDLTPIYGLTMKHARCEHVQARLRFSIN

[1] = Metabolic stability in human liver microsomes assessed as compound remaining after 30 mins; assay type: ADME, Microsome; conditions: read-out: Stability
Outline: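 Compounds incubated with human hepatic microsomes; percent of parent concentration remaining at 30 min.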

[2] = biological target: T2, 5-hydroxytryptamine receptor 6 (Homo sapiens, UniProt P50406); test: Antagonist activity at human 5-HT6 receptor expressed in human HeLa cells assessed as inhibition of 5-HT-induced cAMP accumulation pretreated for 10 mins before 5-HT addition measured after 30 mins; assay type: functional, cell-based
T2 sequence (P50406 whole entry): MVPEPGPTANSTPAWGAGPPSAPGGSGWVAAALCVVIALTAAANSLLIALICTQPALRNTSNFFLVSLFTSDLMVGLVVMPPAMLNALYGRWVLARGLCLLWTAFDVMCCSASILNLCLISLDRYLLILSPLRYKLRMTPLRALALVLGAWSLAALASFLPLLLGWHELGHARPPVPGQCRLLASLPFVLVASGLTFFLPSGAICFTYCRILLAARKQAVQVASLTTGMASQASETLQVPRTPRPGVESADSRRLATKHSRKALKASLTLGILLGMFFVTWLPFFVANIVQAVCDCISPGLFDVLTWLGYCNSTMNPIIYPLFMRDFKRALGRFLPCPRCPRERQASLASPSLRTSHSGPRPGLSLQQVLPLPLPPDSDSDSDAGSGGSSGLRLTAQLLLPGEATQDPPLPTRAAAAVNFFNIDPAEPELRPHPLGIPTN

[3] = biological target: T2, 5-hydroxytryptamine receptor 6; test: Antagonist activity at human 5-HT6 receptor expressed in human HeLa cells assessed as inhibition of 5-HT-induced cAMP accumulation at 10 uM pretreated for 10 mins before 5-HT addition measured after 30 mins; assay type: functional, cell-based
Outline: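 HeLa cells stably expressing human 5-HT6 receptor, grown at 37 °C in 5% CO2/95% air, suspended in PBS with 2 mM IBMX. Compound pretreatment 10 min, then 100 nM 5-HT stimulation for 30 min. cAMP measured by HTRF (d2-labeled cAMP plus cryptate anti-cAMP antibody, 1 h at room temperature), excitation 314 nm, emission 668 and 620 nm. Single-point inhibition read at […].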

Rattus norvegicus [4] = test: Antiallodynic activity in rat spinal nerve ligation neuropathic pain mechanical allodynia model at 100 mg/kg, po after 5 hrs; assay type: functional, organism-based; set-up: dose 100 mg/kg
Outline: (§1)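 Cold and mechanical allodynia assessed at hours after a single oral 100 mg/kg dose, n = 4 per group; gabapentin 100 mg/kg po as reference.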

Rattus norvegicus [5] = test: Antiallodynic activity in rat spinal nerve ligation neuropathic pain cold allodynia model at 100 mg/kg, po after 1 to 5 hrs; assay type: functional, organism-based; set-up: dose 100 mg/kg; outline: as §1
Rattus norvegicus [6] = test: Antiallodynic activity in rat spinal nerve ligation neuropathic pain mechanical allodynia model at 100 mg/kg, po after 1 to 3 hrs; assay type: functional, organism-based; set-up: dose 100 mg/kg; outline: as §1
Rattus norvegicus [7] = species on record: Rattus norvegicus; test: Ratio of gabapentin antiallodynic activity to compound antiallodynic activity in rat spinal nerve ligation neuropathic pain cold allodynia model; assay type: functional

Chain of CYP2D6 (P10635 whole entry): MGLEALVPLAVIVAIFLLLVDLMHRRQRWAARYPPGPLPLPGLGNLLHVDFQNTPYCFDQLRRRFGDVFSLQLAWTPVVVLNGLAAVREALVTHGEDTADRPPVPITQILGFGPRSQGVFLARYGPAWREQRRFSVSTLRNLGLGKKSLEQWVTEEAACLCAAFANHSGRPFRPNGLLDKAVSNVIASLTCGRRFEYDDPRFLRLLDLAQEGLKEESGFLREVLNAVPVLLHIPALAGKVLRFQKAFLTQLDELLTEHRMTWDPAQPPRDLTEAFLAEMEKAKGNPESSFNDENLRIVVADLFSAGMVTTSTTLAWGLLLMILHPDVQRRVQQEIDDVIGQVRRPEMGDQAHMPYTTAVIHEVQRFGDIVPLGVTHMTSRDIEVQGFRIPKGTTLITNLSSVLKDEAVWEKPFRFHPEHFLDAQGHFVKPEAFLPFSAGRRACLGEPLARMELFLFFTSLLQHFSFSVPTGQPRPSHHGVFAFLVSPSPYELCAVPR

| IC50 [2] | inhibition [3] | SMILES | other results |
| --- | --- | --- | --- |
| 580 nM | 95.2% | COc1ccc(N2CCc3c(NS(=O)(=O)c4cccc(F)c4)n[nH]c3C2=O)cc1 | activity at 10 µM (CYP2D6): 87.8%; activity at 10 µM (CYP2C9): 78.6%; activity at 10 µM (CYP2C19): 81.8%; activity at 10 µM (CYP3A4): 19.5%; activity at 10 µM (CYP1A2): 63.5%; remaining at 0.5 h [1]: 96.3% |
|  | 5.4% | Cc1ccc(N2CCc3c(NS(=O)(=O)c4cccc(Cl)c4)n[nH]c3C2=O)cc1 |  |
| 3280 nM | 69% | Cc1ccc(N2CCc3c(NS(=O)(=O)c4cccc(C(F)(F)F)c4)n[nH]c3C2=O)cc1 |  |
|  | 3.8% | COc1ccc(OC)c(S(=O)(=O)Nc2n[nH]c3c2CCN(c2ccc(C)cc2)C3=O)c1 |  |
| 770 nM | 89.5% | O=C1c2[nH]nc(NS(=O)(=O)c3cccc4ccccc34)c2CCN1C1CCNCC1 | activity at 10 µM (CYP2D6): 95.1%; activity at 10 µM (CYP2C9): 94.5%; activity at 10 µM (CYP2C19): 99.8%; activity at 10 µM (CYP3A4): 16.7%; activity at 10 µM (CYP1A2): 67.7%; remaining at 0.5 h [1]: 101% |
|  | 51.7% | Cc1c(Cl)cccc1S(=O)(=O)Nc1n[nH]c2c1CCN(CC1CCNCC1)C2=O |  |
|  | 30.6% | COc1ccc(N2CCc3c(NS(=O)(=O)c4ccccc4)n[nH]c3C2=O)cc1 |  |
|  | 15.1% | COc1ccc(S(=O)(=O)Nc2n[nH]c3c2CCN(CC2CCNCC2)C3=O)cc1 |  |
| 7080 nM | 63.3% | COc1ccc(N2CCc3c(NS(=O)(=O)c4cccc(OC)c4)n[nH]c3C2=O)cc1 |  |
|  | 97.7% | COc1ccc(NS(=O)(=O)c2ccc(I)cc2)cc1N1CCN(C)CC1 |  |
| 1660 nM | 92.2% | Cc1ccc(N2CCc3c(NS(=O)(=O)c4cccc(Cl)c4C)n[nH]c3C2=O)cc1 |  |
| 5220 nM | 67.9% | Cc1ccc(N2CCc3c(NS(=O)(=O)c4ccc(F)cc4)n[nH]c3C2=O)cc1 |  |
|  | 23.5% | Cc1ccc(N2CCc3c(NS(=O)(=O)c4ccccc4)n[nH]c3C2=O)cc1 |  |
|  | 30.6% | COc1ccc(N2CCc3c(NS(=O)(=O)c4ccc(F)cc4)n[nH]c3C2=O)cc1 |  |
|  | 18.1% | Cc1ccc(N2CCc3c(NS(=O)(=O)c4cccc(F)c4)n[nH]c3C2=O)cc1 |  |
|  | 30.6% | Cc1ccc(F)c(S(=O)(=O)Nc2n[nH]c3c2CCN(CC2CCNCC2)C3=O)c1 |  |
|  | 11.5% | CC(C)(C)c1ccc(S(=O)(=O)Nc2n[nH]c3c2CCN(CC2CCNCC2)C3=O)cc1 |  |
|  | 25.9% | Cc1ccc(N2CCc3c(NS(=O)(=O)c4cc(C)ccc4F)n[nH]c3C2=O)cc1 |  |
|  | 29.6% | Cc1ccc(N2CCc3c(NS(=O)(=O)c4ccccc4F)n[nH]c3C2=O)cc1 |  |
|  | 26.1% | COc1ccc(S(=O)(=O)Nc2n[nH]c3c2CCN(C2CCNCC2)C3=O)cc1 |  |
| 310 nM | 94.1% | O=C1c2[nH]nc(NS(=O)(=O)c3cccc4ccccc34)c2CCN1CC1CCNCC1 | activity at 10 µM (CYP2D6): 97.2%; Activity (Rattus norvegicus [4]): inactive; activity at 10 µM (CYP2C9): 98.4%; activity at 10 µM (CYP2C19): 104%; Activity (Rattus norvegicus [5]): Active; activity at 10 µM (CYP3A4): 17.8%; Activity (Rattus norvegicus [6]): Active; Ratio (Rattus norvegicus [7]): 5; activity at 10 µM (CYP1A2): 79.1%; remaining at 0.5 h [1]: 90.8% |
| 6770 nM | 63.2% | COc1cccc(S(=O)(=O)Nc2n[nH]c3c2CCN(c2ccc(C)cc2)C3=O)c1 |  |
|  | 40.9% | O=C1c2[nH]nc(NS(=O)(=O)c3ccc4ccccc4c3)c2CCN1CC1CCNCC1 |  |
|  | 31% | O=C1c2[nH]nc(NS(=O)(=O)c3cccc(Cl)c3)c2CCN1CC1CCNCC1 |  |
